Source: ChEMBL document CHEMBL1154342, “Scaffold-based design and synthesis of potent N-type calcium channel blockers” (Bioorg Med Chem Lett, 2009)
The source made the active and inactive calls. No cut-off for these calls is given here.

Tests used:
[1] = biological target: Voltage-dependent L-type calcium channel subunit beta-1/alpha-1B/alpha-2/delta-1 (Rattus norvegicus, UniProt Q02294); assay: Blocking of rat N-type calcium channel alpha-1B/alpha-2-delta-1/beta-1b activity expressed in HEK293 cells assessed as whole cell current by whole cell patch clamp assay; type: cell-based
Chain of Voltage-dependent L-type calcium channel subunit beta-1/alpha-1B/alpha-2/delta-1 (Q02294 whole entry): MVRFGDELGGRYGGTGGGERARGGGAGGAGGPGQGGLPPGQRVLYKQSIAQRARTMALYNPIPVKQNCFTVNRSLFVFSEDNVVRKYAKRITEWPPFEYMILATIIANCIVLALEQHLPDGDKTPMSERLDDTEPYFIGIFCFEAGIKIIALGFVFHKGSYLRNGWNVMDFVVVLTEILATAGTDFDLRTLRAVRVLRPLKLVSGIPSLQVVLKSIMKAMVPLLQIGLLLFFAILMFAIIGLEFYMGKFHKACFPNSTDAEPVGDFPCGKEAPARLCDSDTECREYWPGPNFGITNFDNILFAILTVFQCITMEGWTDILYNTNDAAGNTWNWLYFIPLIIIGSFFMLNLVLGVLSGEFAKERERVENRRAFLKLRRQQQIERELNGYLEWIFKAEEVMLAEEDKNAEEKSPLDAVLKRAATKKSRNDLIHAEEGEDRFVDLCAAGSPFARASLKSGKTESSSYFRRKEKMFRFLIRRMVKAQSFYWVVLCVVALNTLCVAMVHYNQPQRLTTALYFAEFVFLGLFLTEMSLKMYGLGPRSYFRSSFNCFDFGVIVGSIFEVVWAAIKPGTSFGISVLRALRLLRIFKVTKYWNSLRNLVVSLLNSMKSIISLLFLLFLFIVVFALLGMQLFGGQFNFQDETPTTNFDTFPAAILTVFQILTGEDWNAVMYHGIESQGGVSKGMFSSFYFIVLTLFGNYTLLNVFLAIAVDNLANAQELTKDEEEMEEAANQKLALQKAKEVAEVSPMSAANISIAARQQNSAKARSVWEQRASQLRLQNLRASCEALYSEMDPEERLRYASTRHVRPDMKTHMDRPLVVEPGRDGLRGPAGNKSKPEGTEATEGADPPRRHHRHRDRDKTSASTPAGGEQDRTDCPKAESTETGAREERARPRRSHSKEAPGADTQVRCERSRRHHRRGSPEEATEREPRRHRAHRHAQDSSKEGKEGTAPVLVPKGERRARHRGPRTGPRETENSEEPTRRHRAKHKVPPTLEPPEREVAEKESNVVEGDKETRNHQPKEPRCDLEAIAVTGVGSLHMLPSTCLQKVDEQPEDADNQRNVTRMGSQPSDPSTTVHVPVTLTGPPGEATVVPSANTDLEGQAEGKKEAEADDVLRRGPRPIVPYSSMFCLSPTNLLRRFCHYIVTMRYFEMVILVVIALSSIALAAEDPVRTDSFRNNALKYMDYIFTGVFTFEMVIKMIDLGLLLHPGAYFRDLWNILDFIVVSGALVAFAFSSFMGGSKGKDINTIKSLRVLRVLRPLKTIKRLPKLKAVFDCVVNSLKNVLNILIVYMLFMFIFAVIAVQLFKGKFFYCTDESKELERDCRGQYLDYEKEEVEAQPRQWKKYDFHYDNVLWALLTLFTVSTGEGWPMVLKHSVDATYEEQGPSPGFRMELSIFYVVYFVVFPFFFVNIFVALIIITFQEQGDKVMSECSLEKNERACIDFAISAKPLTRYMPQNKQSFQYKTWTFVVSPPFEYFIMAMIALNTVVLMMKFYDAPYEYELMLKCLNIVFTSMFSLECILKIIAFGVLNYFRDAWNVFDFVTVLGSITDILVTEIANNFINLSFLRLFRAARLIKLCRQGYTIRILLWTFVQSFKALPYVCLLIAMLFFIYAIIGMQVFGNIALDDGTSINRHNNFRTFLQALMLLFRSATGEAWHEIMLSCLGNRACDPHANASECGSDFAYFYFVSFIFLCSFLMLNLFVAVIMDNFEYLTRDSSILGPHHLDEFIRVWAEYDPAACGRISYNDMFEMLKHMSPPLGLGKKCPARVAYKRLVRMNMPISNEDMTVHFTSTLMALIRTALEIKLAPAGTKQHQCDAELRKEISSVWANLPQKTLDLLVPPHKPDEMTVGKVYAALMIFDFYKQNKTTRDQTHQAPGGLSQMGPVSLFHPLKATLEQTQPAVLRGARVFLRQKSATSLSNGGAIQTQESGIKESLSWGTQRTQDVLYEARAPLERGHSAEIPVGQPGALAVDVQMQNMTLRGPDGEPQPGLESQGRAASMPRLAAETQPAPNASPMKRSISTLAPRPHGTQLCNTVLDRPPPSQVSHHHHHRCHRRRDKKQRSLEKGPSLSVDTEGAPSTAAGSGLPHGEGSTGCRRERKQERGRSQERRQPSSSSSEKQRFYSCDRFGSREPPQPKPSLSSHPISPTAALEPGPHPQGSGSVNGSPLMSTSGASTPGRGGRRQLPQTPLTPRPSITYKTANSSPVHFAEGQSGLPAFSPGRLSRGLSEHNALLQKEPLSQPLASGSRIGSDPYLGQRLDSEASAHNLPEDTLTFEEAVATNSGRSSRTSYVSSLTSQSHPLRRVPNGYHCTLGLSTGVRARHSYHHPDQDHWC
Chain of Voltage-dependent L-type calcium channel subunit beta-1/alpha-1B/alpha-2/delta-1 (P54283 whole entry partner): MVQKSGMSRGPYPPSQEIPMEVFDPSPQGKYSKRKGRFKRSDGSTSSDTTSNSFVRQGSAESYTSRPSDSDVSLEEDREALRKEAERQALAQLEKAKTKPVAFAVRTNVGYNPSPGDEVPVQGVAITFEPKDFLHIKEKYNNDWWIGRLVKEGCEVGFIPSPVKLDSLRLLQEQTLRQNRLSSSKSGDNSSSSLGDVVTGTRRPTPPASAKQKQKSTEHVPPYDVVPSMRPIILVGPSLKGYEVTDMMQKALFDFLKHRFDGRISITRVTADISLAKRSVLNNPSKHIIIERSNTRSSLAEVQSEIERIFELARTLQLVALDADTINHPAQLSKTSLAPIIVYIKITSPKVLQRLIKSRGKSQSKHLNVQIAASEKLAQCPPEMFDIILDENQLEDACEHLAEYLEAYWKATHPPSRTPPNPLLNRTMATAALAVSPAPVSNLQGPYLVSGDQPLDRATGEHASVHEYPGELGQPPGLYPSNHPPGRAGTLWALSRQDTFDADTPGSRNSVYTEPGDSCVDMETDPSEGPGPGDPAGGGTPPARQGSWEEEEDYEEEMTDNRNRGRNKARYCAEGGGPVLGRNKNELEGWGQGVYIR
Chain of Voltage-dependent L-type calcium channel subunit beta-1/alpha-1B/alpha-2/delta-1 (P54290 25-944 partner limits assumed): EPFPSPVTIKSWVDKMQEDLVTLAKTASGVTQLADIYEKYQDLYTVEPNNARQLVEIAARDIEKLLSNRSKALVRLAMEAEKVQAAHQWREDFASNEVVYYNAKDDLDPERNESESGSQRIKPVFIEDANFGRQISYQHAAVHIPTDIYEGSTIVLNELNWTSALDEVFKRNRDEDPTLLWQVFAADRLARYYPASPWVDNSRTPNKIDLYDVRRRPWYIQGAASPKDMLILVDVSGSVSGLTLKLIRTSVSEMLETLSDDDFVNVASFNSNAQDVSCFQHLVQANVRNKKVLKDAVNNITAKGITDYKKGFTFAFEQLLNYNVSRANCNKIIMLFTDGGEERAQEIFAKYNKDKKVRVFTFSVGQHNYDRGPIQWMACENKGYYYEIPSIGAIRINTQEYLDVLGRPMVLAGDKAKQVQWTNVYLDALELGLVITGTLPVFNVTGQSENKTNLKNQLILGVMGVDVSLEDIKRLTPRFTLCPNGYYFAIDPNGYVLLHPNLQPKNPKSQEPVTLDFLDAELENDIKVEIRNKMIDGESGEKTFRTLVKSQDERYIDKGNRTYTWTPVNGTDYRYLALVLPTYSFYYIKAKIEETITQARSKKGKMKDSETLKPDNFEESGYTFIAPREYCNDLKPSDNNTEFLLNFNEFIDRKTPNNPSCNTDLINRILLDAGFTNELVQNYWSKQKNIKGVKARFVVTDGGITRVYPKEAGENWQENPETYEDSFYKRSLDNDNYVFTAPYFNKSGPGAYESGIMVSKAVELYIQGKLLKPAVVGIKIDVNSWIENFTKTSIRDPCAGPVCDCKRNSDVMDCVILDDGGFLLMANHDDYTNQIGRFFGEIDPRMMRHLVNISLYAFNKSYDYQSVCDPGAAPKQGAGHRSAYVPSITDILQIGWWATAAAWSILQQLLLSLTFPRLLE
Chain of Voltage-dependent L-type calcium channel subunit beta-1/alpha-1B/alpha-2/delta-1 (P54290 945-1091 partner limits assumed): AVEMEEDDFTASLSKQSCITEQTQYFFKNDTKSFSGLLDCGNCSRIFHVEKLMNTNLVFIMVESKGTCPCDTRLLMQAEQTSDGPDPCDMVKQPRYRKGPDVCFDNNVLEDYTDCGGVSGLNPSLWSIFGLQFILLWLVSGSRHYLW
Procedure, shortened: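 HEK293 cells transiently transfected with rat channel subunits, recorded 24–72 h post-transfection. Whole-cell patch clamp with barium as charge carrier; currents elicited from a holding potential of −100 mV to the peak of the current–voltage relation. Each compound tested on 3–5 cells; IC50 estimated.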

[2] = organism: Rattus norvegicus; assay: Selectivity ratio of IC50 for rat Voltage-dependent L-type calcium channel to IC50 for rat N-type calcium channel
Procedure, shortened: (§1)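 HEK293 cells transiently transfected with rat channel subunits and recorded 24–72 h later. Whole-cell patch clamp used barium as the charge carrier. Currents were elicited from a holding potential of −100 mV to the peak of each channel's current–voltage relation. Each compound was tested on 3–5 cells per subtype.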

[3] = Blocking of rat Voltage-dependent L-type calcium channel alpha1c/alpha2delta-1/beta1b activity expressed in HEK293 cells assessed as whole cell current by whole cell patch clamp assay; type: cell-based; procedure, shortened: as §1
[4] = Cmax in rat at 2 mg/kg, iv; type: ADME, organism-based; parameters: dose 2 mg/kg, route intravenous; settings: in vivo
Procedure, shortened: (§2)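 Rats given a single dose by vein (2 mg/kg) or by mouth (10 mg/kg). Plasma sampled, with AUC taken to 8 h and extrapolated to infinity. Cmax is the highest observed concentration, and Tmax is the time to it. Half-life, apparent volume of distribution, plasma clearance and oral bioavailability were also derived. Values are given as mean with standard error.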

[5] = AUC (0 to 8 hrs) in rat at 2 mg/kg, iv; type: ADME, organism-based; parameters: time < 8 hr, dose 2 mg/kg, route intravenous; settings: plasma; procedure, shortened: as §2
[6] = AUC (0 to infinity) in rat at 2 mg/kg, iv; type: ADME, organism-based; parameters: time infinity, dose 2 mg/kg, route intravenous; settings: plasma; procedure, shortened: as §2
[7] = Half life in rat at 2 mg/kg, iv; type: ADME, organism-based; parameters: dose 2 mg/kg, route intravenous; settings: in vivo; procedure, shortened: as §2
[8] = Volume of distribution at steady state in rat at 2 mg/kg, iv; type: ADME, organism-based; parameters: dose 2 mg/kg, route intravenous; settings: in vivo, read-out: Vdss; procedure, shortened: as §2
[9] = system: Rattus norvegicus; assay: Analgesic activity against phse 2A portion of rat formalin-induced inflammatory pain model assessed as flinches at 25 mg/kg, ip; type: functional, organism-based; parameters: dose 25 mg/kg
Procedure, shortened: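 Rat formalin inflammatory pain model with the phase IIA portion scored. Compounds were given intraperitoneally at 25 mg/kg, using 24–26 animals per group.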

[10] = Cmax in rat at 10 mg/kg, po; settings: in vivo
[11] = Half life in rat at 10 mg/kg, po; settings: in vivo
[12] = AUC (0 to 8 hrs) in rat at 10 mg/kg, po; settings: plasma
[13] = AUC (0 to infinity) in rat at 10 mg/kg, po; settings: plasma
[14] = Oral bioavailability in rat at 10 mg/kg, po; settings: in vivo
[15] = system: Rattus norvegicus; assay: Apparent oral clearance in rat at 10 mg/kg, po; settings: in vivo
[16] = biological target: hERG (KCNH2) (Homo sapiens, UniProt Q12809); assay: Inhibition of human ERG current at 1 uM
Procedure, shortened: (§3)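 Whole-cell patch clamp of HEK cells stably expressing hERG, measuring peak tail currents. A single 1 µM application was used for the screen. The concentration–response used 0.1, 1, 3 and 10 µM against a 0.1% DMSO control, with n = 4 per concentration.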

[17] = biological target: Voltage-gated inwardly rectifying potassium channel KCNH2 (Homo sapiens, UniProt Q12809); assay: Inhibition of human ERG current; procedure, shortened: as §3
[18] = Displacement of radioligand from Voltage-dependent L-type calcium channel at 10 uM
[19] = biological target: Cannabinoid receptor 1 (Homo sapiens) (UniProt P21554); assay: Displacement of radioligand from cannabinoid CB1 receptor at 10 uM
Chain of Cannabinoid receptor 1 (Homo sapiens) (P21554 whole entry): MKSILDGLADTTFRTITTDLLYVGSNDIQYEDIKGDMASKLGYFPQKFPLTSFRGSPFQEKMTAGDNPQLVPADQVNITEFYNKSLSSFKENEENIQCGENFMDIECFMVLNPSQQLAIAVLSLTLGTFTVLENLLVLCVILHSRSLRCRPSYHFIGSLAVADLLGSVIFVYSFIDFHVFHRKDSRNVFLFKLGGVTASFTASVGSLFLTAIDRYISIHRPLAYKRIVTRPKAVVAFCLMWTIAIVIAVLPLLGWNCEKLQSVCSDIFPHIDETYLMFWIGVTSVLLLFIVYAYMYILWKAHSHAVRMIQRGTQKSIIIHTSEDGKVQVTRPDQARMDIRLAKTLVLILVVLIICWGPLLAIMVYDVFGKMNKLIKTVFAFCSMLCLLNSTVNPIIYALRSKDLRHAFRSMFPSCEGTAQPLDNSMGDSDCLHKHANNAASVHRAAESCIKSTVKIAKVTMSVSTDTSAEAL

[20] = biological target: Mu-type opioid receptor (Homo sapiens) (UniProt P35372); assay: Displacement of radioligand from mu opioid receptor at 10 uM
Chain of Mu-type opioid receptor (Homo sapiens) (P35372 whole entry): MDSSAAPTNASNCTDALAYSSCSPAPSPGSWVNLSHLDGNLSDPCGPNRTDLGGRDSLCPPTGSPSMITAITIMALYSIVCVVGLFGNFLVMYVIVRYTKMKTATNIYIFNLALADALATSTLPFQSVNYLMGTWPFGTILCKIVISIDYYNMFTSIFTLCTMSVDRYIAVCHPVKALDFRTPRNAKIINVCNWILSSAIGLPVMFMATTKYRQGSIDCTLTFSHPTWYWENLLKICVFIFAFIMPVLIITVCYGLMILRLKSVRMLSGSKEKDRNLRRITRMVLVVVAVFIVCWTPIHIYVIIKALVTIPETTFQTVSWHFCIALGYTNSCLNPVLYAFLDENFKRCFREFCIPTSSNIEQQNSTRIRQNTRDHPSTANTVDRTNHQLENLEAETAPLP

[21] = Displacement of radioligand from voltage-gated sodium channel at 10 uM

Row | SMILES | IC50 [1] | Ratio IC50 [2] | IC50 ([3]; HEK293) | further results
1 | COc1cc(CN2CCN(C(=O)CCCCC(c3ccc(F)cc3)c3ccc(F)cc3)CC2)cc(OC)c1OC | 190 nM |  |  | 
2 | O=C(CCCCC(c1ccccc1)c1ccccc1)N1CCN(C/C=C/c2ccccc2)CC1 (stereo in doubt; 5c) [listing 1 of 2 here] |  | 2.8 |  | 
3 | O=C(CCCCC(c1ccccc1)c1ccccc1)N1CCN(C/C=C/c2cccc3c2OCO3)CC1 | 190 nM |  |  | 
4 | O=C(CCCC(c1ccccc1)c1ccccc1)N1CCN(C(c2ccccc2)c2ccccc2)CC1 | > 50000 nM |  |  | 
5 | O=C(CCCCC(c1ccccc1)c1ccccc1)N1CCN(C/C=C/c2ccccc2)CC1 (stereo in doubt; 5a) [listing 1 of 2 here] | 50 nM |  | 390 nM | 
6 | O=C(CCCCC(c1ccccc1)c1ccccc1)N1CCN(C(c2ccccc2)c2ccccc2)CC1 | 50000 nM |  |  | 
7 | O=C(/C=C/c1cccc2c1OCO2)N1CCN(C(=O)CCCCC(c2ccccc2)c2ccccc2)CC1 | 130 nM | 5.7 | 740 nM | 
8 | O=C(CCCCC(c1ccccc1)c1ccccc1)N1CCN(C/C=C/c2ccccc2)CC1 (stereo in doubt; 5a) [listing 2 of 2 here] |  | 8 |  | 
9 | COc1ccc(CN2CCN(C(c3ccc(F)cc3)c3ccc(F)cc3)CC2)c(OC)c1OC [LOMERIZINE] |  | 1.7 | 150 nM | 
10 | COc1ccc(/C=C/C(=O)N2CCN(C(=O)CCCCC(c3ccccc3)c3ccccc3)CC2)cc1 | 90 nM | 2.8 | 250 nM | 
11 | c1ccc(C(CCCCCN2CCN(C(c3ccccc3)c3ccccc3)CC2)c2ccccc2)cc1 | 50000 nM |  |  | 
12 | COc1cc(C(=O)N2CCN(CCCCCC(c3ccc(F)cc3)c3ccc(F)cc3)CC2)cc(OC)c1OC | 110 nM |  | 2840 nM | Cmax [4]: 462 ng/mL; AUC(0-t) at 8 h [5]: 725 ng·h/mL; AUC(0-inf) [6]: 975 ng·h/mL; half-life [7]: 5 h; Vd [8]: 11.7 L/kg; Activity [9]: Active; Cmax [10]: 173 ng/mL; half-life [11]: 4.5 h; AUC(0-t) at 8 h [12]: 753 ng·h/mL; AUC(0-inf) [13]: 1020 ng·h/mL; bioavailability [14]: 21%; CL/F [15]: 170 mL/min/kg
13 | c1ccc(C(CCN2CCN(C(c3ccccc3)c3ccccc3)CC2)c2ccccc2)cc1 | 5000 nM |  |  | 
14 | c1ccc(C(CCCN2CCN(C(c3ccccc3)c3ccccc3)CC2)c2ccccc2)cc1 | 6000 nM |  |  | 
15 | COc1cc(C(=O)N2CCN(C(=O)CCCCC(c3ccc(F)cc3)c3ccc(F)cc3)CC2)cc(OC)c1OC | 540 nM |  |  | 
16 | O=C(CCCCC(c1ccccc1)c1ccccc1)N1CCN(C/C=C/c2ccccc2)CC1 (stereo in doubt; 5c) [listing 2 of 2 here] | 120 nM |  |  | IC50 ([3]; hek293): 330 nM
17 | O=C(C(c1ccccc1)c1ccccc1)N1CCN(C(c2ccccc2)c2ccccc2)CC1 | > 50000 nM |  |  | 
18 | c1ccc(C(CCCCN2CCN(C(c3ccccc3)c3ccccc3)CC2)c2ccccc2)cc1 | 20000 nM |  |  | 
19 | Fc1ccc(C(c2ccc(F)cc2)N2CCN(C/C=C/c3ccccc3)CC2)cc1 [FLUNARIZINE] | 80 nM | 3.9 | 310 nM | 
20 | c1ccc(C(CN2CCN(C(c3ccccc3)c3ccccc3)CC2)c2ccccc2)cc1 | > 50000 nM |  |  | 
21 | O=C(NC(c1ccccc1)c1ccccc1)N1CCN(C(c2ccccc2)c2ccccc2)CC1 |  | 12 | 1840 nM | 
22 | COc1ccc(/C=C/CN2CCN(C(=O)CCCCC(c3ccccc3)c3ccccc3)CC2)cc1 | 190 nM |  |  | 
23 | Nc1ccc(/C=C/C(=O)N2CCN(C(=O)CCCCC(c3ccccc3)c3ccccc3)CC2)cc1 | 150 nM | 5.5 | 830 nM | 
24 | O=C(CC(c1ccccc1)c1ccccc1)N1CCN(C(c2ccccc2)c2ccccc2)CC1 [Z160] | 110 nM | 111 | 12200 nM | Cmax [4]: 771 ng/mL; AUC(0-t) at 8 h [5]: 715 ng·h/mL; AUC(0-inf) [6]: 761 ng·h/mL; half-life [7]: 3.3 h; Vd [8]: 5.79 L/kg; Activity [9]: Active; inhibition at 1 µM [16]: 24.8%; IC50 [17]: 7400 nM; Activity [18]: Active; Activity [19]: Active; Activity [20]: Active; Activity [21]: Active; Cmax [10]: 235 ng/mL; half-life [11]: 2.1 h; AUC(0-t) at 8 h [12]: 999 ng·h/mL; AUC(0-inf) [13]: 1140 ng·h/mL; bioavailability [14]: 30%; CL/F [15]: 164 mL/min/kg
25 | O=C(CCC(c1ccccc1)c1ccccc1)N1CCN(C(c2ccccc2)c2ccccc2)CC1 | 23000 nM |  |  | 
26 | O=C(CCCCC(c1ccc(F)cc1)c1ccc(F)cc1)N1CCN(C/C=C/c2ccccc2)CC1 | 90 nM | 1.3 | 120 nM | 
